According to ChEMBL document CHEMBL2407075, “Sulphonamido-quinoxalines: search for anticancer agent” (Eur J Med Chem, 2013):

How the values were obtained:
Format in all cases: functional
[1] = Growth inhibition of human Hs 578T cells assessed as cell growth at 10^-4 M after 48 hrs by sulforhodamine B assay; details: read-out: Activity
Method in brief: (§1)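 Five-dose screen at NCI. Cells in RPMI 1640 with 5% FBS and 2 mM L-glutamine, seeded at 5000–40,000 cells/well and grown 24 h at 37 °C, 5% CO2 before dosing, with time-zero plates TCA-fixed. Drug diluted from DMSO stock to 0.01, 0.1, 1, 10 and 100 µM final, 48 h. Cells fixed with cold TCA (10% final), stained with 0.4% SRB and read at 515 nm. Percent growth from Tz, control and test absorbances; GI50, TGI and LC50 from dose-response curves.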

SK-MEL-28 = test: Growth inhibition of human SK-MEL-28 cells assessed as cell growth at 10^-4 M after 48 hrs by sulforhodamine B assay; details: SK-MEL-28, 48 h, read-out: Activity
SF-295 = test: Growth inhibition of human SF295 cells assessed as cell growth at 10^-4 M after 48 hrs by sulforhodamine B assay; details: SF-295, 48 h, read-out: Activity
BT-549 [2] = test: Growth inhibition of human BT549 cells assessed as cell growth at 10^-5 M after 48 hrs by sulforhodamine B assay; details: BT-549, 48 h, read-out: Activity
Method in brief: (§2)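 Five-dose NCI-60 run (0.01, 0.1, 1, 10 and 100 µM, as 10-fold dilutions from a DMSO stock made at 400× the top final level). Cells were grown in RPMI 1640 with 5% FBS and 2 mM glutamine and plated for 24 h. They were then exposed for 48 h at 37 °C and 5% CO2. TCA fixation was followed by SRB staining with A515 read-out. Percent growth was taken relative to time-zero and control plates.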

Malme-3M [3] = test: Growth inhibition of human MALME-3M cells assessed as cell growth at 10^-5 M after 48 hrs by sulforhodamine B assay; details: read-out: Activity
SNB-19 = test: Growth inhibition of human SNB19 cells assessed as cell growth at 10^-5 M after 48 hrs by sulforhodamine B assay; details: SNB-19, 48 h, read-out: Activity
NCI-H226 = test: Growth inhibition of human NCI-H226 cells assessed as cell growth at 10^-5 M after 48 hrs by sulforhodamine B assay; details: NCI-H226, 48 h, read-out: Activity
HOP-92 = test: Growth inhibition of human HOP92 cells assessed as cell growth at 10^-5 M after 48 hrs by sulforhodamine B assay; details: HOP-92, 48 h, read-out: Activity; method in brief: as §1
[4] = Growth inhibition of human EKVX cells assessed as cell growth at 10^-5 M after 48 hrs by sulforhodamine B assay; details: read-out: Activity; method in brief: as §1
MOLT-4 [5] = test: Growth inhibition of human MOLT4 cells assessed as cell growth at 10^-5 M after 48 hrs by sulforhodamine B assay; details: MOLT-4, 48 h, read-out: Activity
[6] = Growth inhibition of human Hs 578T cells assessed as cell growth at 10^-6 M after 48 hrs by sulforhodamine B assay; details: read-out: Activity; method in brief: as §1
DU-145 = test: Growth inhibition of human DU145 cells assessed as cell growth at 10^-6 M after 48 hrs by sulforhodamine B assay; details: DU-145, 48 h, read-out: Activity; method in brief: as §2
786-0 [7] = test: Growth inhibition of human 786-0 cells assessed as cell growth at 10^-6 M after 48 hrs by sulforhodamine B assay; details: 786-0, 48 h, read-out: Activity; method in brief: as §2
MOLT-4 [8] = test: Growth inhibition of human MOLT4 cells assessed as cell growth at 10^-6 M after 48 hrs by sulforhodamine B assay; details: MOLT-4, 48 h, read-out: Activity
[9] = Growth inhibition of human Hs 578T cells assessed as cell growth at 10^-7 M after 48 hrs by sulforhodamine B assay; details: read-out: Activity; method in brief: as §1
MDA-MB-231 = test: Growth inhibition of human MDA-MB-231 cells assessed as cell growth at 10^-7 M after 48 hrs by sulforhodamine B assay; details: MDA-MB-231, 48 h, read-out: Activity
A498 = test: Growth inhibition of human A498 cells assessed as cell growth at 10^-7 M after 48 hrs by sulforhodamine B assay; details: A498, 48 h, read-out: Activity; method in brief: as §2
[10] = Growth inhibition of human NCI-ADR-RES cells assessed as cell growth at 10^-7 M after 48 hrs by sulforhodamine B assay; details: read-out: Activity
UACC-62 = test: Growth inhibition of human UACC62 cells assessed as cell growth at 10^-7 M after 48 hrs by sulforhodamine B assay; details: UACC-62, 48 h, read-out: Activity
SW-620 = test: Growth inhibition of human SW620 cells assessed as cell growth at 10^-7 M after 48 hrs by sulforhodamine B assay; details: SW-620, 48 h, read-out: Activity
HCT-116 = test: Growth inhibition of human HCT116 cells assessed as cell growth at 10^-7 M after 48 hrs by sulforhodamine B assay; details: HCT-116, 48 h, read-out: Activity; method in brief: as §1
HOP-62 = test: Growth inhibition of human HOP62 cells assessed as cell growth at 10^-7 M after 48 hrs by sulforhodamine B assay; details: HOP-62, 48 h, read-out: Activity; method in brief: as §1
BT-549 [11] = test: Growth inhibition of human BT549 cells assessed as cell growth at 10^-8 M after 48 hrs by sulforhodamine B assay; details: BT-549, 48 h, read-out: Activity; method in brief: as §2
TK-10 = test: Growth inhibition of human TK10 cells assessed as cell growth at 10^-8 M after 48 hrs by sulforhodamine B assay; details: TK-10, 48 h, read-out: Activity
786-0 [12] = test: Growth inhibition of human 786-0 cells assessed as cell growth at 10^-8 M after 48 hrs by sulforhodamine B assay; details: 786-0, 48 h, read-out: Activity; method in brief: as §2
PC-3 = test: Growth inhibition of human PC3 cells after 48 hrs by sulforhodamine B assay; details: PC-3, 48 h; for CC50: read-out: LC50 (the source's name)
Method in brief: (§3)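 Adherent cells in RPMI 1640 with 5% FBS and 2 mM L-glutamine were plated at 5000–40,000 cells/well and grown 24 h. Five concentrations (0.01–100 µM, DMSO stock) were added for 48 h at 37 °C. Cells were fixed with cold TCA (10% final) and stained with SRB, read at 515 nm. GI50 came from log concentration–growth curves against time-zero and control plates.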

ACHN = test: Growth inhibition of human ACHN cells after 48 hrs by sulforhodamine B assay; details: for CC50: read-out: LC50 (the source's name); method in brief: as §3
CAKI-1 = test: Growth inhibition of human CAKI-1 cells after 48 hrs by sulforhodamine B assay; details: CAKI-1, 48 h, read-out: LC50 (the source's name); method in brief: as §3
Malme-3M [13] = test: Growth inhibition of human MALME-3M cells after 48 hrs by sulforhodamine B assay; details: read-out: LC50 (the source's name); method in brief: as §3
KM12 = test: Growth inhibition of human KM12 cells after 48 hrs by sulforhodamine B assay; details: KM12, 48 h; for CC50: read-out: LC50 (the source's name); method in brief: as §3
NCI-H522 = test: Growth inhibition of human NCI-H522 cells after 48 hrs by sulforhodamine B assay; details: NCI-H522, 48 h; for CC50: read-out: LC50 (the source's name); method in brief: as §3

SMILES | growth at 100 µM [1] [%] | growth at 100 µM (SK-MEL-28) [%] | growth at 100 µM (SF-295) [%] | growth at 10 µM (BT-549 [2]) [%] | growth at 10 µM (Malme-3M [3]) [%] | growth at 10 µM (SNB-19) [%] | growth at 10 µM (NCI-H226) [%] | growth at 10 µM (HOP-92) [%] | growth at 10 µM [4] [%] | growth at 10 µM (MOLT-4 [5]) [%] | growth at 1 µM [6] [%] | growth at 1 µM (DU-145) [%] | growth at 1 µM (786-0 [7]) [%] | growth at 1 µM (MOLT-4 [8]) [%] | growth at 0.1 µM [9] [%] | growth at 0.1 µM (MDA-MB-231) [%] | growth at 0.1 µM (A498) [%] | growth at 0.1 µM [10] [%] | growth at 0.1 µM (UACC-62) [%] | growth at 0.1 µM (SW-620) [%] | also measured
O=S(=O)(Nc1ccccn1)c1ccc2nc(-c3ccccc3)c(-c3ccccc3)nc2c1 | 46 | 82 | 40 | -34 | -40 | 17 | -35 | -18 | -2 | -29 | 65 | 95 | 96 | 80 | 94 | 107 | 87 | 102 | 92 | 102 | growth at 0.1 µM (HCT-116): 87%; growth at 0.1 µM (HOP-62): 101%; growth at 0.01 µM (BT-549 [11]): 99%; growth at 0.01 µM (TK-10): 92%; growth at 0.01 µM (786-0 [12]): 100%; GI50 (PC-3): 1.39 µM; CC50 (PC-3): > 100 µM; TGI (ACHN): > 100 µM; CC50 (ACHN): > 100 µM; CC50 (CAKI-1): > 100 µM; CC50 (Malme-3M [13]): > 100 µM; TGI (KM12): > 100 µM; CC50 (KM12): > 100 µM; GI50 (NCI-H522): 1.6 µM; CC50 (NCI-H522): > 100 µM
O=S(=O)(Nc1ccc(Cl)cc1)c1ccc2nc(-c3ccccc3)c(-c3ccccc3)nc2c1 | 59 | 82 | 77 | -20 | -43 | 17 | -29 | -13 | -7 | -39 | 76 | 93 | 93 | 86 | 98 | 101 | 76 | 102 | 87 | 91 | growth at 0.1 µM (HCT-116): 90%; growth at 0.1 µM (HOP-62): 100%; growth at 0.01 µM (BT-549 [11]): 98%; growth at 0.01 µM (TK-10): 90%; growth at 0.01 µM (786-0 [12]): 97%; GI50 (PC-3): 1.47 µM; CC50 (PC-3): > 100 µM; TGI (ACHN): > 100 µM; CC50 (ACHN): > 100 µM; CC50 (CAKI-1): > 100 µM; CC50 (Malme-3M [13]): > 100 µM; TGI (KM12): > 100 µM; CC50 (KM12): > 100 µM; CC50 (NCI-H522): > 100 µM
